The values below come from ChEMBL document CHEMBL1142971, “NO-donor COX-2 inhibitors. New nitrooxy-substituted 1,5-diarylimidazoles endowed with COX-2 inhibitory and vasodilator properties” (J Med Chem, 2007).

Series [1] in a line: Stability in human serum at 100 uM after 24 hrs. The class given is ADME, cell-free. Conditions: read-out: Stability. The essentials:
(§1)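 Compound incubated at 37 ± 0.5 °C in human serum or human whole blood. Aliquots taken at set times were diluted 1:2 with acetonitrile containing 0.1% TFA to deproteinize, then sonicated, vortexed, centrifuged 15 min at 2150 × g and filtered.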

A short description of series [2]: Stability in human whole blood at 100 uM after 24 hrs. Type of series: ADME, tissue-based. The settings on record: read-out: Stability. The essentials: as §1
Series [3] has as its target Prostaglandin G/H synthase 1 (Homo sapiens, UniProt P23219). In words: Inhibition of COX1 in human whole blood assessed as TxB2 production after 1 hr. Type of series: tissue-based.
The species entered for series [4] is Rattus norvegicus. In words: Vasodilation of phenylephrine-induced contraction in Wistar rat aorta in the presence of ODQ. The class given is functional. The method, boiled down: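 Rat aortic strips (male Wistar, 180-200 g) were equilibrated 120 min. 1 μM ODQ (sGC inhibitor) was added to the bath 5 min before contraction with 1 μM L-phenylephrine. At plateau, cumulative vasodilator concentrations were added. Isometric relaxation was recorded and given as EC50 ± SE (μM).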

For series [5], the species on record is Rattus norvegicus. In words: Vasodilation of phenylephrine-induced contraction in Wistar rat aorta. Type of series: functional. The method, boiled down:
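Thoracic aortic strips from male Wistar rats (180-200 g) were equilibrated 120 min and precontracted with 1 μM L-phenylephrine. At plateau, cumulative concentrations of vasodilator were added, with DMSO as vehicle. Relaxation was recorded isometrically and reported as EC50 ± SE (μM).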

The target of series [6] is T1, Prostaglandin G/H synthase 2 (Homo sapiens, UniProt P35354).
T1 sequence (P35354 whole entry): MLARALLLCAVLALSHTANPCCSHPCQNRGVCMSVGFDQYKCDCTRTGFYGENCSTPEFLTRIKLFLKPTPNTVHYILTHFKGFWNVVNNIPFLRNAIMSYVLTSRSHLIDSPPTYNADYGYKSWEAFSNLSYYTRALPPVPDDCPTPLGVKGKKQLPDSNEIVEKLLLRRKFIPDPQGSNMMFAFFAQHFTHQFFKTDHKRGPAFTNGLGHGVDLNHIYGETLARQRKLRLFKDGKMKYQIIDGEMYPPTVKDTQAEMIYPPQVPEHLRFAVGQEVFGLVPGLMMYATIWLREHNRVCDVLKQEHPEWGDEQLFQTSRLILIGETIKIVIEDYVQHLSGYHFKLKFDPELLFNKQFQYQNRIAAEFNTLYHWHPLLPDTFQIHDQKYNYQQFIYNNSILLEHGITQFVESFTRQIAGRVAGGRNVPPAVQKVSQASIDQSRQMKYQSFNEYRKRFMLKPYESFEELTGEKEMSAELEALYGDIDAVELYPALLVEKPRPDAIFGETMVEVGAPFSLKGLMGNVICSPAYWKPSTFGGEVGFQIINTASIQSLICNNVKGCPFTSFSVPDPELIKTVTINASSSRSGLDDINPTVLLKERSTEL

The species named for series [7] is Rattus norvegicus. In words: Vasodilation of phenylephrine-induced contraction in Wistar rat aorta in the presence of HbO2. Type of series: functional.

Sequence of Prostaglandin G/H synthase 1 (P23219 whole entry): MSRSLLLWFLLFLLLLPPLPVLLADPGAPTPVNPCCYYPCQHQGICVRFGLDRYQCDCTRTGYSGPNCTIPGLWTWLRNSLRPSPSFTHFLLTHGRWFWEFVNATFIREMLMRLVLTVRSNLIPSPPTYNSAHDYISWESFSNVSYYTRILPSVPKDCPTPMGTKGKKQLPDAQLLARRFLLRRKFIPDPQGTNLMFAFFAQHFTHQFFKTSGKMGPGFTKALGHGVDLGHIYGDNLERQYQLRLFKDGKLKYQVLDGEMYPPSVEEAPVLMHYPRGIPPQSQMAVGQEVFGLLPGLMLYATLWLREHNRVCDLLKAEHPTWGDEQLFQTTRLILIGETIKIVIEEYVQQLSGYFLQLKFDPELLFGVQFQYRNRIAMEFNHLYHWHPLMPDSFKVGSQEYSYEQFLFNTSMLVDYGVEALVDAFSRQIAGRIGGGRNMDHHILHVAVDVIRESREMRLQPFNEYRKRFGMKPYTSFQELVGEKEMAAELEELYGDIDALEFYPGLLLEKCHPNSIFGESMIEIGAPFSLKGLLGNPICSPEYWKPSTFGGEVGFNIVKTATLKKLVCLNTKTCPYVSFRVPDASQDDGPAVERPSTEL

Consider `NS(=O)(=O)c1ccc(-n2cnc(Cl)c2-c2ccc(OCCO[N+](=O)[O-])c(F)c2)cc1`, for which the remaining at 24 h, 100 µM was over 98% in series [1] and 58.8% in series [2]. Also, in series [3], the IC50 is over 100 µM. In addition, the values for the EC50 in the series filed under Rattus norvegicus [4] and in the series filed under Rattus norvegicus [5] were 12 µM and 0.051 µM, respectively.
In the case of `COc1ccc(-c2c(Cl)ncn2-c2ccc(S(N)(=O)=O)cc2)cc1F` [CIMICOXIB], the IC50 in series [3] came out at 1.9 µM. For the same compound, the EC50 in the series filed under Rattus norvegicus [4] was determined as 25 µM.
Take `CS(=O)(=O)c1ccc(-n2cnc(Cl)c2-c2ccc(OCCCO)c(F)c2)cc1`: the IC50 in series [6] and in series [3] was over 100 µM throughout.
In the case of `CS(=O)(=O)c1ccc(-n2cnc(Cl)c2-c2ccc(OCCO)c(F)c2)cc1`, the IC50 in series [6] was 56 µM; in series [3] it was over 100 µM.
For the compound `O=[N+]([O-])O[C@H]1CO[C@H]2[C@@H]1OC[C@H]2O[N+](=O)[O-]` [ISOSORBIDE DINITRATE], the values for the EC50 in the series listed under Rattus norvegicus [7], in the series listed under Rattus norvegicus [4] and in the series filed under Rattus norvegicus [5] were 55 µM, over 100 µM and 4.7 µM, respectively.
In the case of `NS(=O)(=O)c1ccc(-n2cnc(Cl)c2-c2ccc(OCCCO)c(F)c2)cc1`, the IC50 in series [6] and in series [3] was over 100 µM in each case.
Regarding `NS(=O)(=O)c1ccc(-n2cnc(Cl)c2-c2ccc(OCCO)c(F)c2)cc1`, the IC50 is 20 µM in series [6] and over 100 µM in series [3].
On to `CS(=O)(=O)c1ccc(-n2cnc(Cl)c2-c2ccc(OCC(CO[N+](=O)[O-])O[N+](=O)[O-])c(F)c2)cc1` (centres undefined), for which the IC50 in series [6] was 76 µM; in series [3], over 100 µM. Also, the remaining at 24 h, 100 µM was over 97% in series [1] and 43.6% in series [2]. The EC50 in the series listed under Rattus norvegicus [7] was 0.061 µM; in the series filed under Rattus norvegicus [4], over 100 µM.
As to `NS(=O)(=O)c1ccc(-n2cnc(Cl)c2-c2ccc(OCCCO[N+](=O)[O-])c(F)c2)cc1`, the IC50 was 16 µM in series [6] and over 100 µM in series [3]. The remaining at 24 h, 100 µM was over 98% in series [1] and 64.1% in series [2]. Moreover, the values for the EC50 in the series listed under Rattus norvegicus [4] and in the series filed under Rattus norvegicus [5] were 18 µM and 0.1 µM, respectively.
For the compound `COc1ccc(-c2c(Cl)ncn2-c2ccc(S(C)(=O)=O)cc2)cc1F`, the IC50 in series [6] is 0.09 µM; in series [3] it was 5.8 µM. In addition, the EC50 in the series listed under Rattus norvegicus [4] worked out at 24 µM.
Turning to `CS(=O)(=O)c1ccc(-n2cnc(Cl)c2-c2ccc(OCCO[N+](=O)[O-])c(F)c2)cc1`, the remaining at 24 h, 100 µM in series [1] was over 98%; in series [2], 53.3%. In series [3], the IC50 is over 100 µM. Further, the figures for the EC50 in the series listed under Rattus norvegicus [4] and in the series filed under Rattus norvegicus [5] were 6.5 µM and 0.021 µM, respectively.
In the case of `CS(=O)(=O)c1ccc(-n2cnc(Cl)c2-c2ccc(OCCCO[N+](=O)[O-])c(F)c2)cc1`, the IC50 was 14 µM in series [6] and over 100 µM in series [3]. In addition, the remaining at 24 h, 100 µM in series [1] is over 98%; in series [2] it was 60.6%. In addition, the figures for the EC50 in the series listed under Rattus norvegicus [4] and in the series filed under Rattus norvegicus [5] were 6.3 µM and 0.078 µM, respectively.

A word on the IC50: it is the concentration that inhibits the measured activity by half. The EC50 is the concentration needed to bring the measured effect to its halfway point.
